In brackets after ≈: the same amount, converted by molar mass. Activity calls are given as the source filed them. Unless noted, the calls are words filed in the database; no cut-off is given here.
Legend:
Plasmodium falciparum [1] = assay: Antimalarial activity against chloroquine-sensitive Plasmodium falciparum D6 assessed as plasmodial LDH activity; format: functional, organism-based
[2] = system: Mycobacterium intracellulare; assay: Antimicrobial activity against Mycobacterium intracellulare ATCC 23068 by Franzblau method; format: functional, organism-based
Pseudomonas aeruginosa = assay: Antimicrobial activity against Pseudomonas aeruginosa ATCC 27853 by CLSI method; format: functional, organism-based
In short: (§1)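 Antibacterial testing used CLSI/NCCLS broth dilution for aerobically growing bacteria, with 20 as the highest test concentration.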

[3] = Selectivity index, ratio of IC50 for african green monkey Vero cells to IC50 for chloroquine-sensitive Plasmodium falciparum D6; format: toxicity, cell-based; details: Vero cells versus Plasmodium falciparum D6, read-out: Ratio IC50
Escherichia coli [4] = assay: Antimicrobial activity against Escherichia coli ATCC 35218 by CLSI method; format: functional, organism-based
Staphylococcus aureus [5] = assay: Antimicrobial activity against methicillin-resistant Staphylococcus aureus ATCC 43300 by CLSI method; format: functional, organism-based
Leishmania donovani = assay: Antileishmanial activity against Leishmania donovani promastigote by Alamar Blue assay; format: functional, organism-based
Plasmodium falciparum [6] = assay: Antimalarial activity against chloroquine-resistant Plasmodium falciparum W2 assessed as plasmodial LDH activity; format: functional, organism-based
[7] = system: Mycobacterium intracellulare; assay: Bactericidal activity against Mycobacterium intracellulare ATCC 23068 at 20 ug/ml by Franzblau method; format: functional, organism-based
Candida albicans [8] = assay: Antifungal activity against Candida albicans at 20 ug/ml; format: functional, organism-based
In short: (§2)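 Broth dilution antifungal testing followed the NCCLS reference method for yeasts, with 20 as the highest test concentration. MIC was the lowest concentration with no detectable growth. MFC was the lowest concentration killing the organism.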

Escherichia coli [9] = assay: Bactericidal activity against Escherichia coli ATCC 35218 at 20 ug/ml by CLSI method; format: functional, organism-based; in short: as §1
Staphylococcus aureus [10] = assay: Antimicrobial activity against methicillin-resistant Staphylococcus aureus ATCC 43300 at 20 ug/ml by CLSI method; format: functional, organism-based
Aspergillus fumigatus = assay: Antifungal activity against Aspergillus fumigatus; format: functional, organism-based
In short: (§3)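 Yeasts and A. fumigatus were tested by broth microdilution following the NCCLS antifungal standards. The highest test concentration was 20.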

[11] = Selectivity index, ratio of IC50 for african green monkey Vero cells to IC50 for chloroquine-resistant Plasmodium falciparum W2; format: toxicity, cell-based; details: Vero cells versus Plasmodium falciparum W2, read-out: Ratio IC50
[12] = system: Mycobacterium intracellulare; assay: Antimicrobial activity against Mycobacterium intracellulare ATCC 23068 at 20 ug/ml by Franzblau method; format: functional, organism-based
[13] = Inhibition of beta-hematin formation; format: functional
Cryptococcus neoformans = assay: Antifungal activity against Cryptococcus neoformans; format: functional, organism-based; in short: as §3
Staphylococcus aureus [14] = assay: Bactericidal activity against methicillin-resistant Staphylococcus aureus ATCC 43300 at 20 ug/ml by CLSI method; format: functional, organism-based
In short: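 MBC is the lowest concentration that kills the organism. 20 was the highest concentration tested.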

Candida albicans [15] = assay: Fungicidal activity against Candida albicans at 20 ug/ml; format: functional, organism-based; in short: as §2
Vero = assay: Cytotoxicity against african green monkey Vero cells upto 23.8 […] by neutral dye assay; format: cell-based, Chlorocebus sabaeus
In short: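 Vero monkey kidney cells were exposed to compound up to a highest concentration of 23.8, with viability read by neutral red uptake.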

Escherichia coli [16] = assay: Antimicrobial activity against Escherichia coli ATCC 35218 at 20 ug/ml by CLSI method; format: functional, organism-based; in short: as §1
Pichia kudriavzevii [17] = assay: Antifungal activity against Candida krusei; format: functional, organism-based; in short: as §3
Staphylococcus aureus [18] = assay: Antimicrobial activity against Staphylococcus aureus ATCC 29213 by CLSI method; format: functional, organism-based
Nakaseomyces glabratus = assay: Antifungal activity against Candida glabrata; format: functional, organism-based; in short: as §3
Pichia kudriavzevii [19] = assay: Fungicidal activity against Candida krusei at 20 ug/ml; format: functional, organism-based; in short: as §2
Pichia kudriavzevii [20] = assay: Antifungal activity against Candida krusei at 20 ug/ml; format: functional, organism-based; in short: as §2
[21] = Plasmodium falciparum, D6, read-out: IC50
[22] = Leishmania donovani, read-out: IC50
[23] = Plasmodium falciparum, W2, read-out: IC50

Compound	IC50 (Plasmodium falciparum [1]; [21]) [µg/mL]	Activity [2]	Activity (Pseudomonas aeruginosa)	selectivity ratio [3]	Activity (Staphylococcus aureus [5])	IC90 (Leishmania donovani; Leishmania donovani) [µg/mL]	IC50 (Leishmania donovani; [22]) [µg/mL]	IC50 (Plasmodium falciparum [6]; [23]) [µg/mL]	Activity [7]	Activity (Candida albicans [8])	Activity (Escherichia coli [9])	Activity (Staphylococcus aureus [10])	Activity (Aspergillus fumigatus)	selectivity ratio [11]	IC50 [13] [µM]	IC50 (Cryptococcus neoformans) [µg/mL]	MFC (Cryptococcus neoformans) [µg/mL]	MIC (Cryptococcus neoformans) [µg/mL]	Activity (Candida albicans [15])	IC50 (Vero)	also measured
COc1cc(NC(C)CCCNC(=O)C[C@H](NC(=O)[C@@H](N)CCCCN)C(=O)O)c2nc(C(C)(C)C)ccc2c1 (some centres not stated)	3.8 (≈ 6.8 µM)	inactive	inactive	> 6.2	inactive	31 (≈ 55.5 µM)	9.4 (≈ 16.8 µM)	2.8 (≈ 5.01 µM)	inactive	inactive	inactive	inactive	inactive	> 8.5	131	3.5 (≈ 6.26 µM)	5 (≈ 8.95 µM)	5 (≈ 8.95 µM)	inactive	Non-toxic	IC50 (Escherichia coli [4]): 15 µg/mL (≈ 26.8 µM); MIC (Escherichia coli [4]): 20 µg/mL (≈ 35.8 µM); Activity [12]: inactive; Activity (Staphylococcus aureus [14]): inactive
COc1cc(NC(C)CCCNC(=O)C[C@H](NC(=O)[C@@H](N)CCCNC(=N)N)C(=O)O)c2nc(C(C)(C)C)ccc2c1 (some centres not stated)	3.3 (≈ 5.62 µM)	inactive	inactive	> 7.2	inactive			2.8 (≈ 4.77 µM)	inactive	inactive	inactive	inactive	inactive	> 8.5	115	15 (≈ 25.6 µM)	20 (≈ 34.1 µM)	20 (≈ 34.1 µM)	inactive	Non-toxic	IC50 (Escherichia coli [4]): 15 µg/mL (≈ 25.6 µM); IC50 (Leishmania donovani): Not Active; IC90 (Leishmania donovani): inactive; Activity [12]: inactive; Activity (Staphylococcus aureus [14]): inactive; Activity (Escherichia coli [16]): inactive
COc1cc(NC(C)CCCNC(=O)[C@@H](CCCNC(=N)N)NC(=O)[C@H](N)CCCNC(=N)N)c2nc(C(C)(C)C)ccc2c1 (some centres not stated)		inactive	inactive			34 (≈ 54.2 µM)	20 (≈ 31.9 µM)		inactive	inactive	inactive		inactive		> 1000	3.55 (≈ 5.65 µM)	10 (≈ 15.9 µM)	10 (≈ 15.9 µM)	inactive	Non-toxic	IC50 (Plasmodium falciparum [1]): Not Active; Activity (Escherichia coli [4]): inactive; IC50 (Pichia kudriavzevii [17]): 7.08 µg/mL (≈ 11.3 µM); MFC (Pichia kudriavzevii [17]): 10 µg/mL (≈ 15.9 µM); MIC (Pichia kudriavzevii [17]): 10 µg/mL (≈ 15.9 µM); IC50 (Staphylococcus aureus [5]): 5.96 µg/mL (≈ 9.49 µM); MBC (Staphylococcus aureus [5]): 20 µg/mL (≈ 31.9 µM); MIC (Staphylococcus aureus [5]): 10 µg/mL (≈ 15.9 µM); IC50 (Plasmodium falciparum [6]): Not Active; IC50 (Staphylococcus aureus [18]): 11.2 µg/mL (≈ 17.8 µM); MBC (Staphylococcus aureus [18]): 20 µg/mL (≈ 31.9 µM); MIC (Staphylococcus aureus [18]): 20 µg/mL (≈ 31.9 µM); IC50 (Nakaseomyces glabratus): 12.4 µg/mL (≈ 19.8 µM); MFC (Nakaseomyces glabratus): 20 µg/mL (≈ 31.9 µM); MIC (Nakaseomyces glabratus): 20 µg/mL (≈ 31.9 µM); Activity [12]: inactive; Activity (Escherichia coli [16]): inactive
COc1cc(NC(C)CCCNC(=O)C[C@@H](NC(=O)[C@H](N)CCCN)C(=O)O)c2nc(C(C)(C)C)ccc2c1 (some centres not stated)	2.5 (≈ 4.59 µM)	inactive	inactive	> 9.5	inactive			3.4 (≈ 6.24 µM)		inactive			inactive	> 7	> 1000	4.86 (≈ 8.92 µM)	10 (≈ 18.4 µM)	10 (≈ 18.4 µM)	inactive	Non-toxic	Activity (Escherichia coli [4]): inactive; IC50 (Leishmania donovani): Not Active; IC90 (Leishmania donovani): inactive; Activity (Pichia kudriavzevii [19]): inactive; Activity (Pichia kudriavzevii [20]): inactive; Activity (Staphylococcus aureus [18]): inactive; IC50 (Nakaseomyces glabratus): 13.7 µg/mL (≈ 25.1 µM); MFC (Nakaseomyces glabratus): 20 µg/mL (≈ 36.7 µM); MIC (Nakaseomyces glabratus): 20 µg/mL (≈ 36.7 µM)
COc1cc(NC(C)CCCNC(=O)[C@@H](CCCN)NC(=O)[C@H](N)CCCN)c2nc(C(C)(C)C)ccc2c1 (some centres not stated)	4.76 (≈ 8.75 µM)		inactive	> 5	inactive	38 (≈ 69.9 µM)	20 (≈ 36.8 µM)	3.3 (≈ 6.07 µM)	inactive	inactive	inactive	inactive	inactive	> 7.21	39	3.5 (≈ 6.44 µM)	5 (≈ 9.2 µM)	5 (≈ 9.2 µM)	inactive	Non-toxic	IC50 [2]: 10 µg/mL (≈ 18.4 µM); MIC [2]: 20 µg/mL (≈ 36.8 µM); Activity (Escherichia coli [4]): inactive; Activity (Staphylococcus aureus [14]): inactive; Activity (Escherichia coli [16]): inactive

Reference: ChEMBL document CHEMBL2021883, “Amino acid, dipeptide and pseudodipeptide conjugates of ring-substituted 8-aminoquinolines: synthesis and evaluation of anti-infective, β-haematin inhibition and cytotoxic activities” (Eur J Med Chem, 2012)
